The test system of assay [1] is Rattus norvegicus. The assay can be described thus: Percent change of the antiinflammatory activity in the 5-h Evans Blue-Carrageenan induced pleural effusion assay at the dose of 4.0 mg/kg (p.o.). It is filed as functional. The following applies: route oral. The method in brief:
(§1)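 Six fasted male rats per group received compound orally by gavage (10 mL/kg) in vehicle containing 0.5% Tween 80. Pleural effusion was induced by intrapleural injection of 5 mL 0.075% Evans blue–0.5% carrageenan type 7 and measured after 5 h. Results are given as percent change in pleural fluid volume versus a concurrent control group, with indomethacin 4.0 mg/kg as standard.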

In assay [2] the test system is Rattus norvegicus. The assay can be described thus: Percent change of the antiinflammatory activity in the 5-h Evans Blue-Carrageenan induced pleural effusion assay at the dose of 20 mg/kg (p.o.). In kind it is functional. The following applies: route oral. The method in brief:
as §1

Assay [3] deals with Rattus norvegicus. As to the kind of experiment: Evaluated for the antiinflammatory activity in the 5-h Evans Blue-Carrageenan induced pleural effusion assay at the dose of 20 mg/kg (p.o.). Particulars: route oral. In kind it is functional. The gist of the method: as §1
Assay [4] concerns Rattus norvegicus. The assay can be described thus: Evaluated for the antiinflammatory activity in the 5-h Evans Blue-Carrageenan induced pleural effusion assay at the dose of 4.0 mg/kg (p.o.). In kind it is functional. The following applies: route oral. The method in brief: as §1
The target of assay [5] is T1, Cyclooxygenase (Bos taurus, UniProt O62664+O62698).
T1 sequence (O62664 whole entry): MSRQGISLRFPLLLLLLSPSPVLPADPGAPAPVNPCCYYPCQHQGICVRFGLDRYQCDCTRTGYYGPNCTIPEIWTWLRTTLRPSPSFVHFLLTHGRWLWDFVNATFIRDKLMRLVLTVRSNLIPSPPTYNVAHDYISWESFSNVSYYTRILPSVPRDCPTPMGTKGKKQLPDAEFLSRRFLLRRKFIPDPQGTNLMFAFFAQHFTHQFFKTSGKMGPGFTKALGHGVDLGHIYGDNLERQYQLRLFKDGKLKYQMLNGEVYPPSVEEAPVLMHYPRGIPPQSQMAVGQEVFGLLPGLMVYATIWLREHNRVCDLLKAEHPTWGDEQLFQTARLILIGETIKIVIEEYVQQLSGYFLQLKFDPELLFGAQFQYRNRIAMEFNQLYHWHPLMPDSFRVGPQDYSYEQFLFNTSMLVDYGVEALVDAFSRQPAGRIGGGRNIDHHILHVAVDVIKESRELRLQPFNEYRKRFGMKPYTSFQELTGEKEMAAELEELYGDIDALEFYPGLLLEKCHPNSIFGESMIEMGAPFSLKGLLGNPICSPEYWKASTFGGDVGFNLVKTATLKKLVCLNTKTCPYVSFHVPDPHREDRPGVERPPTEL
T1 sequence (O62698 whole entry): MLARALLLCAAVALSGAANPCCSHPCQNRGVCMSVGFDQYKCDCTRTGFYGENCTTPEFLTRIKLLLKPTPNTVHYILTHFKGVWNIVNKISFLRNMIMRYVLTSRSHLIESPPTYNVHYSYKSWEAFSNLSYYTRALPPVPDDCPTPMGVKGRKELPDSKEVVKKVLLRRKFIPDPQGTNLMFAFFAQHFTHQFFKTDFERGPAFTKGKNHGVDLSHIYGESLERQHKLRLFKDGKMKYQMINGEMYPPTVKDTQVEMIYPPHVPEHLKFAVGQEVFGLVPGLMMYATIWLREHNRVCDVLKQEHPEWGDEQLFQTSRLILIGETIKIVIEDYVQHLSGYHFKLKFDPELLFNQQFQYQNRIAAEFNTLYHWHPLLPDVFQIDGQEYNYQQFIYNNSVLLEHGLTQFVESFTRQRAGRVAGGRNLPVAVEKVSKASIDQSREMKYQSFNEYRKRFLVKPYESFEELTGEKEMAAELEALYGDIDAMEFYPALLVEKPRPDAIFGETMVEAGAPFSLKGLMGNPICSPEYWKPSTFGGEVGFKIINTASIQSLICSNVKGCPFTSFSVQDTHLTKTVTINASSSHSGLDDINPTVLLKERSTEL
As to the kind of experiment: Evaluated for the inhibition of Prostaglandin synthetase obtained from bovine seminal vesicles at the dose of 20 mg/kg (p.o.). The arrangement: dose 20 mg/kg, route oral. The method in brief: (§2)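 Cyclooxygenase-containing enzyme was a lyophilized 600g supernatant of bovine seminal vesicle homogenate in 0.05 M phosphate, pH 7.8. The assay used 0.1 M phosphate pH 7.8 with epinephrine and enzyme, and drug stocks of 3×10^-1 to 3×10^-6 M. After 3 min at 30 °C, arachidonic acid was added. Activity was taken as substrate minus basal O2-uptake rate, run in triplicate, and IC50 came from regression on log concentration.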

For assay [6], the system named is Rattus norvegicus. As to the kind of experiment: Percent change of the antiinflammatory activity in the 5-h Evans Blue-Carrageenan induced pleural effusion assay at the dose of 100 mg/kg (p.o.). In kind it is functional. Particulars: route oral. The gist of the method: as §1
Assay [7] has as its target T1, Cyclooxygenase. As to the kind of experiment: Evaluated for the inhibition of Prostaglandin synthetase obtained from bovine seminal vesicles at the dose of 100 mg/kg (p.o.). The arrangement: dose 100 mg/kg, route oral. The method in brief: as §2
Assay [8] concerns Rattus norvegicus. The assay can be described thus: Evaluated for the antiinflammatory activity in the 5-h Evans Blue-Carrageenan induced pleural effusion assay at the dose of 100 mg/kg (p.o.). In kind it is functional. Particulars: route oral. The method in brief: as §1
Assay [9] has as its system Rattus norvegicus. As to the kind of experiment: Percent activity in the 5-h Evans Blue-Carrageenan induced pleural effusion assay at the dose of 100 mg/kg (p.o.). It is filed as functional. The following applies: route oral. The method in brief: as §1
For assay [10], the system named is Rattus norvegicus. The assay can be described thus: Percent activity in the 5-h Evans Blue-Carrageenan induced pleural effusion assay at the dose of 20 mg/kg (p.o.). The following applies: route oral. In kind it is functional. The gist of the method:
as §1

For assay [11], the target named is T1, Cyclooxygenase. As to the kind of experiment: Evaluated for the inhibition of prostaglandin synthetase obtained from bovine seminal vesicles at the dose of 4.0 mg/kg (p.o.). Details: dose 4 mg/kg, route oral.
The subject of assay [12] is Rattus norvegicus. As to the kind of experiment: Percent change of the antiinflammatory activity in the 5-h Evans Blue-Carrageenan induced pleural effusion assay at the dose of 0.8 mg/kg (p.o.). It is filed as functional. The following applies: route oral. The method in brief:
as §1

The test system of assay [13] is Rattus norvegicus. The assay can be described thus: Percent activity in the 5-h Evans Blue-Carrageenan induced pleural effusion assay at the dose of 0.16 mg/kg (p.o.). In kind it is functional. Particulars: route oral. The method in brief: as §1
Assay [14] has as its system Rattus norvegicus. The assay can be described thus: Evaluated for the antiinflammatory activity in the 5-h Evans Blue-Carrageenan induced pleural effusion assay at the dose of 0.16 mg/kg (p.o.). In kind it is functional. The following applies: route oral. The gist of the method: as §1
Assay [15] deals with Rattus norvegicus. As to the kind of experiment: Evaluated for the antiinflammatory activity in the 5-h Evans Blue-Carrageenan induced pleural effusion assay at the dose of 0.8 mg/kg (p.o.). In kind it is functional. Particulars: route oral. The method in brief:
as §1

Assay [16] relates to Rattus norvegicus. As to the kind of experiment: Percent activity in the 5-h Evans Blue-Carrageenan induced pleural effusion assay at the dose of 4.0 mg/kg (p.o.). Particulars: route oral. In kind it is functional. The method in brief:
as §1

Assay [17] deals with Rattus norvegicus. The assay can be described thus: Persent change of the antiinflammatory activity in the 5-h Evans Blue-Carrageenan induced pleural effusion assay at the dose of 4.0 mg/kg (p.o.). It is filed as functional. Particulars: route oral. The method in brief: as §1
For assay [18], the system named is Rattus norvegicus. The assay can be described thus: Persent change of the antiinflammatory activity in the 5-h Evans Blue-Carrageenan induced pleural effusion assay at the dose of 0.16 mg/kg (p.o.). It is filed as functional. Particulars: route oral. The gist of the method: as §1
In assay [19] the test system is Rattus norvegicus. The assay can be described thus: Persent change of the antiinflammatory activity in the 5-h Evans Blue-Carrageenan induced pleural effusion assay at the dose of 0.8 mg/kg (p.o.). The following applies: route oral. It is filed as functional. The method in brief: as §1
Assay [20] has as its target T1, Cyclooxygenase. As to the kind of experiment: Evaluated for the inhibition of Prostaglandin synthetase obtained from bovine seminal vesicles at the dose of 4 mg/kg p.o. Details: dose 4 mg/kg, route oral. The method in brief: as §2
Assay [21] has as its system Rattus norvegicus. As to the kind of experiment: Persent change of the antiinflammatory activity in the 5-h Evans Blue-Carrageenan induced pleural effusion assay at the dose of 20 mg/kg (p.o.). In kind it is functional. The following applies: route oral. The method in brief:
as §1

Where only a bound is given, the exact number is not on record here.

As to `Nc1cc(-c2ccccc2)ccc1CC(=O)[O-].[Na+]`, the Change is -9% in the assay with Rattus norvegicus [1] and -34% in the assay with Rattus norvegicus [2]. In addition, the Pleural fluid came out at 3.9 mL in the assay with Rattus norvegicus [3] and 5.4 mL in the assay on Rattus norvegicus [4]. The compound also had an IC50 against Cyclooxygenase [5] of 170 µM.
Take `O=C([O-])Cc1cccc(C(=O)c2ccccc2)c1Cl.[Na+]`: the Change in the assay on Rattus norvegicus [6] is recorded as -8%. Also, on Cyclooxygenase [7], the IC50 was > 100 µM. In the assay with Rattus norvegicus [8], this compound showed a Pleural fluid of 5.7 mL.
On to `Nc1c(CC(=O)[O-])cccc1Oc1ccccc1.[Na+]`, for which the Change with Rattus norvegicus [1] is on record as 4%; with Rattus norvegicus [2], -7%. The Pleural fluid in the assay on Rattus norvegicus [3] is 5.1 mL; with Rattus norvegicus [4] it was 5.7 mL. The IC50 on Cyclooxygenase [5] turned out to be 420 µM.
Consider `CN(C)c1c(CC(=O)[O-])cccc1C(=O)c1ccccc1.[Na+]`, for which the Change with Rattus norvegicus [1] was -5%; in the assay on Rattus norvegicus [9] it was -36%; with Rattus norvegicus [10], -16%. Besides, the Pleural fluid was found to be 5.2 mL with Rattus norvegicus [3], 5.9 mL in the assay on Rattus norvegicus [4] and 3.9 mL with Rattus norvegicus [8]. For the same compound, the IC50 against Cyclooxygenase [7] was > 1000 µM.
As to `Nc1c(CC(=O)[O-])cccc1C(=O)c1ccccc1.[Na+]` [AMFENAC SODIUM], the Change with Rattus norvegicus [1] is listed as -25%; in the assay with Rattus norvegicus [12], -17%; with Rattus norvegicus [13], -15%. The compound further displayed an IC50 against Cyclooxygenase [11] of 0.2 µM. For the same compound, the figures for the Pleural fluid in the assay on Rattus norvegicus [4], in the assay on Rattus norvegicus [14] and in the assay on Rattus norvegicus [15] were 4.5 mL, 5.1 mL and 5 mL, respectively.
For the compound `CC(C(=O)[O-])c1cccc(Oc2ccccc2)c1.[Na+]` (centres undefined) [FENOPROFEN SODIUM], the values for the Change in the assay on Rattus norvegicus [2] and in the assay with Rattus norvegicus [16] were -29% and -6%, respectively. Moreover, the Pleural fluid was found to be 3.9 mL in the assay on Rattus norvegicus [3] and 5.2 mL in the assay on Rattus norvegicus [4]. This compound also displayed an IC50 on Cyclooxygenase [5] of 98 µM.
In turn, `COc1ccc2c(c1)c(CC(=O)O)c(C)n2C(=O)c1ccc(Cl)cc1` [INDOMETHACIN] had a Pleural fluid with Rattus norvegicus [4] of 4 mL. Also, the Change in the assay on Rattus norvegicus [17] is given as -28%.
Turning to `CC(C(=O)[O-])c1ccc(-c2ccccc2)cc1.[Na+]` (centres undefined), the figures for the Change with Rattus norvegicus [1] and with Rattus norvegicus [2] were -42% and -52%, respectively. The Pleural fluid is 2.9 mL in the assay on Rattus norvegicus [3] and 3.4 mL in the assay on Rattus norvegicus [4]. The same compound gave an IC50 against Cyclooxygenase [5] of 12 µM.
On the same counts, the results for `O=C([O-])Cc1ccc(-c2ccccc2)cc1.[Na+]` are -21%, -35%, 3.9 mL, 4.7 mL and 420 µM.
In the case of `CC(C(=O)[O-])c1cccc(C(=O)c2ccccc2)c1.[Na+]` (centres undefined) [KETOPROFEN SODIUM], the Change in the assay with Rattus norvegicus [18] is -4%; in the assay with Rattus norvegicus [19], -24%; in the assay on Rattus norvegicus [17] it was -41%. The values for the Pleural fluid with Rattus norvegicus [4], with Rattus norvegicus [14] and in the assay on Rattus norvegicus [15] were 3.6 mL, 5.8 mL and 4.6 mL, respectively. At Cyclooxygenase [20], this compound gave an IC50 of 3.4 µM.
Regarding `CC(C(=O)[O-])c1cccc(C(=O)c2ccccc2)c1N.[Na+]` (centres undefined), the Change was -4% in the assay with Rattus norvegicus [1] and -38% in the assay with Rattus norvegicus [6]. Also, the Pleural fluid in the assay on Rattus norvegicus [4] worked out at 6 mL; in the assay on Rattus norvegicus [8], 3.4 mL. In addition, the IC50 against Cyclooxygenase [7] was 1 µM.
`O=C([O-])Cc1cccc(C(=O)c2ccccc2)c1.[Na+]` returned a Pleural fluid in the assay with Rattus norvegicus [4] of 5.9 mL. The IC50 on Cyclooxygenase [20] was determined as 40 µM. Moreover, the Change in the assay with Rattus norvegicus [17] is -7%.
For `O=C([O-])Cc1cccc(Oc2ccccc2)c1.[Na+]`, the results for the Pleural fluid in the assay with Rattus norvegicus [3] and with Rattus norvegicus [4] were 4.9 mL and 5.1 mL, respectively. In addition, the Change in the assay with Rattus norvegicus [21] is given as -11%; in the assay on Rattus norvegicus [17], -7%. Moreover, at Cyclooxygenase [5], the IC50 is > 1000 µM.

As a reminder, the IC50 is the concentration needed to halve the response being measured.

The values are drawn from ChEMBL document CHEMBL1122044, “Antiinflammatory agents. 2. Syntheses and antiinflammatory activity of substituted 2-aminophenylacetic acid derivatives” (J Med Chem, 1982).
